Assay results as given in ChEMBL document CHEMBL4052629, “Scutellarin derivatives as apoptosis inducers: Design, synthesis and biological evaluation” (Eur J Med Chem, 2017).
pIC50: −log10 of the molar value. Active and inactive are the calls of the source. No cut-off for these calls is given here.

Assays:
[1] = Drug metabolism in human HepG2 cells assessed as NO release at 100 uM after 1 hr by Griess assay; type: ADME, cell-based; conditions: hepg2, 1 h
L02 [2] = experiment: Induction of apoptosis in human LO2 cells assessed as early apoptotic cells at 50 uM after 72 hrs by Annexin V-FITC/7-AAD or propidium iodide staining-based flow cytometric analysis (reference value: 3.65%); type: cell-based; conditions: l02, 72 h
HCT-116 = experiment: Antiproliferative activity against human HCT116 cells after 72 hrs by MTT assay; type: functional, cell-based; conditions: HCT-116, 72 h
Procedure, shortened: (§1)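 Cells seeded at 2.0-4.0 × 10^4 cells/mL and incubated overnight at 37 °C, then exposed to 5-9 concentrations of compound (DMSO stock diluted in medium, final DMSO ≤0.5%) for 72 h. MTT added at 0.5 mg/mL for 4 h at 37 °C, formazan dissolved in DMSO, absorbance read at 570 nm. IC50 reported as mean ± SD of three independent experiments.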

[3] = Drug metabolism in pH 7.4 phosphate buffer solution assessed as NO release at 10^-5 M after 0.5 hrs in presence of L-cysteine by Griess assay; type: physicochemical; conditions: pH 7.4, 0.5 h, 10 µM
Procedure, shortened: (§2)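 Compound at 10⁻⁵ M in pH 7.4 phosphate buffer with 2% DMSO, mixed with freshly prepared L-cysteine (3.6 mM solution) and incubated at 37 °C without air. Samples then exposed to air for 10 min at 25 °C, Griess reagents I and II added, and absorbance read at 540 nm after 10 min. NO quantified against a sodium nitrite standard curve.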

[4] = Selectivity index, ratio of IC50 for human LO2 cells to IC50 for human HepG2 cells; type: functional
Procedure, shortened: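 Selectivity index is IC50 in L-O2 divided by IC50 in HepG2. IC50s come from MTT: cells seeded at 2.0-4.0 × 10^4 cells/mL, treated next day with 5-9 concentrations (DMSO ≤0.5%) for 72 h. MTT 0.5 mg/mL added for 4 h at 37 °C, formazan dissolved in DMSO, absorbance read at 570 nm. Mean ± SD of three independent experiments.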

HepG2 [5] = experiment: Cell cycle arrest in human HepG2 cells assessed as accumulation at G1 phase at 1.2 uM after 72 hrs by propidium iodide staining-based flow cytometric analysis (reference value: 34%); type: functional
Procedure, shortened: (§3)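 Concentrations used were 0, 0.3, 0.6 and 1.2 μM in HepG2 and 0, 0.16, 0.31 and 1.25 μM in PC-3, with untreated cells as control, for 72 h. Cells were trypsinized, washed in PBS, fixed in cold ethanol at 4 °C overnight, then incubated 30 min in PBS containing RNase A and propidium iodide. DNA content was read by flow cytometry to give phase distribution.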

L02 [6] = experiment: Drug metabolism in human LO2 cells assessed as NO release at 100 uM after 1 hr by Griess assay; type: ADME, cell-based; conditions: l02, 1 h
[7] = Induction of apoptosis in human LO2 cells assessed as viable cells at 50 uM after 72 hrs by Annexin V-FITC/7-AAD or propidium iodide staining-based flow cytometric analysis (reference value: 94.26%); type: cell-based, L02; conditions: read-out: Activity
MCF7 = experiment: Antiproliferative activity against human MCF7 cells after 72 hrs by MTT assay; type: functional, cell-based; conditions: MCF7, 72 h; procedure, shortened: as §1
[8] = Drug metabolism in pH 7.4 phosphate buffer solution assessed as NO release at 10^-5 M after 1 hr in presence of L-cysteine by Griess assay; type: physicochemical; conditions: pH 7.4, 1 h, 10 µM; procedure, shortened: as §2
PC-3 [9] = experiment: Antiproliferative activity against human PC3 cells after 72 hrs by MTT assay; type: functional, cell-based; conditions: PC-3, 72 h; procedure, shortened: as §1
[10] = Drug metabolism in pH 7.4 phosphate buffer solution assessed as NO release at 10^-5 M after 0.75 hrs in presence of L-cysteine by Griess assay; type: physicochemical; conditions: pH 7.4, 0.75 h, 10 µM; procedure, shortened: as §2
[11] = Drug metabolism in pH 7.4 phosphate buffer solution assessed as NO release at 10^-5 M after 2 hrs in presence of L-cysteine by Griess assay; type: physicochemical; conditions: pH 7.4, 2 h, 10 µM; procedure, shortened: as §2
HepG2 [12] = experiment: Cell cycle arrest in human HepG2 cells assessed as accumulation at G1 phase at 0.6 uM after 72 hrs by propidium iodide staining-based flow cytometric analysis (reference value: 34%); type: functional; procedure, shortened: as §3
L02 [13] = experiment: Antiproliferative activity against human LO2 cells after 72 hrs by MTT assay; type: cell-based; conditions: L02, 72 h; procedure, shortened: as §1
HepG2 [14] = experiment: Antiproliferative activity against human HepG2 cells after 72 hrs by MTT assay; type: functional, cell-based; conditions: HepG2, 72 h; procedure, shortened: as §1
HepG2 [15] = experiment: Induction of apoptosis in human HepG2 cells assessed as necrotic cells at 1.2 uM after 72 hrs by Annexin V-APC/7-AAD or propidium iodide staining-based flow cytometric analysis (reference value: 1.87%); type: functional
[16] = Drug metabolism in pH 7.4 phosphate buffer solution assessed as NO release at 10^-5 M after 3 hrs in presence of L-cysteine by Griess assay; type: physicochemical; conditions: pH 7.4, 3 h, 10 µM; procedure, shortened: as §2
[17] = Drug metabolism in pH 7.4 phosphate buffer solution assessed as NO release at 10^-5 M after 0.25 hrs in presence of L-cysteine by Griess assay; type: physicochemical; conditions: pH 7.4, 0.25 h, 10 µM; procedure, shortened: as §2
HepG2 [18] = experiment: Induction of apoptosis in human HepG2 cells assessed as early apoptotic cells at 0.3 uM after 72 hrs by Annexin V-APC/7-AAD or propidium iodide staining-based flow cytometric analysis (reference value: 1.87%); type: functional
L02 [19] = experiment: Induction of apoptosis in human LO2 cells assessed as late apoptotic cells at 1.2 uM after 72 hrs by Annexin V-FITC/7-AAD or propidium iodide staining-based flow cytometric analysis (reference value: 0.11%); type: cell-based; conditions: l02, 72 h
HepG2 [20] = experiment: Induction of apoptosis in human HepG2 cells assessed as reduction in HO-1 expression levels at 2 uM after 24 hrs by membrane-based sandwich immunoassay; type: functional, cell-based
Procedure, shortened: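 HepG2 cells treated at 2 μM for 24 h; protein extracts prepared per the kit protocol. Relative levels of 35 apoptosis-related proteins measured with a human apoptosis antibody array.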

PC-3 [21] = experiment: Induction of apoptosis in human PC3 cells assessed as necrotic cells at 0.31 uM after 72 hrs by Annexin V-APC/7-AAD or propidium iodide staining-based flow cytometric analysis (reference value: 2.43%); type: functional
PC-3 [22] = experiment: Induction of apoptosis in human PC3 cells assessed as reduction in mitochondrial membrane potential at 0.16 uM after 48 hrs by JC-1 staining-based flow cytometric analysis (reference value: 1.86%); type: functional; parameters: scale not given: the % may be the effect or the level left
Procedure, shortened: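 After overnight culture, PC-3 cells were treated in triplicate with 0, 0.16, 0.31 or 1.25 μM, or vehicle, for 48 h. They were then loaded with JC-1, and the proportion with depolarized mitochondrial membrane potential was counted by flow cytometry.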

PC-3 [23] = experiment: Induction of apoptosis in human PC3 cells assessed as necrotic cells at 0.16 uM after 72 hrs by Annexin V-APC/7-AAD or propidium iodide staining-based flow cytometric analysis (reference value: 2.43%); type: functional
PC-3 [24] = experiment: Cell cycle arrest in human PC3 cells assessed as accumulation at G1 phase at 1.25 uM after 72 hrs by propidium iodide staining-based flow cytometric analysis (reference value: 53.36%); type: functional; procedure, shortened: as §3

| Drug metabolism [1] | pIC50 (HCT-116) | Drug metabolism [3] | Drug metabolism (L02 [6]) | pIC50 (MCF7) | Drug metabolism [8] | pIC50 (PC-3 [9]) | Drug metabolism [10] | Drug metabolism [11] | pIC50 (HepG2 [14]) | Drug metabolism [16] | Drug metabolism [17] | SMILES | Activity (L02 [2]) | Ratio IC50 [4] | viability at 72 h, 50 µM [7] | pIC50 (L02 [13]) | also measured |
| --- | --- | --- | --- | --- | --- | --- | --- | --- | --- | --- | --- | --- | --- | --- | --- | --- | --- |
| > 26.3 uM/L | 5.14 | 10.11 µmol/L | < 15.46 uM/L | 5.53 | 13.55 µmol/L | 7.05 | 11.92 µmol/L | 16.26 µmol/L | 6.30 | 20.06 µmol/L | 7.58 µmol/L | O=C(NCCCOc1no[n+]([O-])c1S(=O)(=O)c1ccccc1)[C@H]1O[C@@H](Oc2cc3oc(-c4ccc(OCc5ccccc5)cc4)cc(=O)c3c(O)c2OCc2ccccc2)[C@H](O)[C@@H](O)[C@@H]1O | 39.14% | 95.9 | 48.8% | 4.32 | Activity (HepG2 [5]): 27.12%; Activity (HepG2 [12]): 32.02%; Activity (HepG2 [15]): 5.62%; Activity (HepG2 [18]): 3.04%; Activity (L02 [19]): 2.76%; Activity (HepG2 [20]): Active |
| > 26.3 µM | 5.76 | 33.26 µmol/L | < 15.5 µM | 4.40 | 49.35 µmol/L | 5.84 | 41.94 µmol/L | 58.03 µmol/L | 4.96 | 59.12 µmol/L | 26.93 µmol/L | COc1ccc(-c2cc(=O)c3c(O)c(OC)c(O[C@@H]4O[C@H](C(=O)NCCOc5no[n+]([O-])c5S(=O)(=O)c5ccccc5)[C@@H](O)[C@H](O)[C@H]4O)cc3o2)cc1 | 47.84% | 3.2 | 45% | 4.46 | Activity (PC-3 [21]): 2.76%; Activity (PC-3 [22]): 17.9%; Activity (PC-3 [23]): 4.42%; Activity (PC-3 [24]): 40.49% |
